According to ChEMBL document CHEMBL5247635 (Eur J Med Chem, 2022):
Activity calls are given as the source filed them. The rule behind the calls is not given here.

How the values were obtained:
Leishmania infantum [1] = assay: Antileishmanial activity against GFP-expressing Leishmania infantum intracellular amastigotes infected in human THP-1 derived macrophage cells assessed as reduction in parasite viability measured for 72 hrs by resazurin/alamar blue fluorometric assay; format: functional, organism-based
Summary of the method: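 Human THP-1-derived macrophages infected with GFP-expressing L. infantum amastigotes; compounds at 2.3–75 µM, infected cells monitored for 72 h. EC50 ± SE from three independent experiments.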

[2] = Selectivity index, ratio of CC50 for human HepG2 cells to EC50 for GFP-expressing Leishmania infantum intracellular amastigotes infected in human THP-1 derived macrophage cells; format: toxicity, cell-based; details: read-out: Ratio CC50/EC50
[3] = Selectivity index, ratio of CC50 for human HepG2 cells to EC50 for Leishmania infantum MCAN/ES/89/IPZ229/1/89 axenic amastigotes; format: toxicity; details: read-out: Ratio CC50/EC50
[4] = Cytotoxicity against human HepG2 cells assessed as reduction in cell proliferation treated for 24 hrs by crystal violet staining based analysis; format: toxicity
Leishmania infantum [5] = assay: Antileishmanial activity against Leishmania infantum MCAN/ES/89/IPZ229/1/89 axenic amastigotes assessed as reduction in parasite viability treated for 24 hrs by PI staining based flow cytometry; format: functional, organism-based; details: MCAN/ES/89/IPZ229/1/89, 24 h
Summary of the method: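 Axenic amastigotes were seeded from log-phase cultures at 10^5 parasites/mL in M199-based medium at pH 5.4. They were derived from promastigotes by 3 days at 37 °C. Compounds at 2.3–75 µM for 24 h at 37 °C. Viability read by propidium iodide flow cytometry. EC50 ± SE from three independent experiments, each in triplicate.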

[6] = Cytotoxicity against human HepG2 cells assessed as reduction in cell proliferation measured after 72 hrs by crystal violet staining based analysis; format: toxicity
Trypanothione reductase [7] = biological target: T1, Trypanothione reductase (Leishmania infantum, UniProt A4HSF7); assay: Inhibition of HIS-tagged recombinant Leishmania infantum TryR oxidoreductase activity expressed in Escherichia coli in the presence of NADPH by spectrophotometry based DTNB-coupled assay
T1 sequence (A4HSF7 whole entry): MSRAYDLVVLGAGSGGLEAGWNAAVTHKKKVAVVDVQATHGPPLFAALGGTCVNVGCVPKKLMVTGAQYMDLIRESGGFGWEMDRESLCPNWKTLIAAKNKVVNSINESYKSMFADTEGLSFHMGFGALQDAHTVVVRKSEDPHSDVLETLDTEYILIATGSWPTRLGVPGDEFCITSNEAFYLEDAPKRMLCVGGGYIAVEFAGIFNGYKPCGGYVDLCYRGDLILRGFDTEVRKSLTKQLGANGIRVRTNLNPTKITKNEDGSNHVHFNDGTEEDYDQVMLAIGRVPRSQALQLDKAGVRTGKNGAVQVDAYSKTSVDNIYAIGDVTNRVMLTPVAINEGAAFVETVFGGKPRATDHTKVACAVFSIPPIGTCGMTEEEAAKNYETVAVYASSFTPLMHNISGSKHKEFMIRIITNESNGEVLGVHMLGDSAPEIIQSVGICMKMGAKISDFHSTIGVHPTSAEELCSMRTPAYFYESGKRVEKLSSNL
Summary of the method: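 HIS-tagged LiTryR was used in a DTNB-coupled assay at 26 °C. Buffer: 40 mM HEPES pH 7.5, 1 mM EDTA, 30 µM NADP+, 25 µM DTNB, 150 µM NADPH, 1.75% DMSO. Standard runs used 1 µM TS2 and 7 nM enzyme; cross-species runs used 50 µM TS2 and 0.5 nM enzyme. Started with NADPH + TS2; TNB read at 412 nm. Compounds were screened at 75 µM first. Three independent experiments.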

Trypanothione reductase [8] = biological target: T1, Trypanothione reductase; assay: Disruption of HIS-FLAG-tagged recombinant Leishmania infantum TryR dimerization expressed in Escherichia coli Rossetta BL21 (DE3) cells incubated for 16 hrs by ELISA analysis
Summary of the method: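 400 nM HIS-FLAG-tagged LiTryR (co-purified with HIS-tagged LiTryR as heterodimer) incubated with compound (3.1–75 μM) in 50 mM Tris pH 8.0, 300 mM NaCl, 16 h, 37 °C with vigorous shaking; centrifuged, supernatant captured on α-FLAG plates, detected with HRP-α-HIS antibody and o-phenylenediamine, A490. Signal normalized to DMSO; IC50 by nonlinear regression; triplicate, three independent experiments.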

Trypanothione reductase [9] = biological target: Trypanothione reductase (Trypanosoma brucei brucei, UniProt P39051); assay: Inhibition of HIS-tagged recombinant Trypanosoma brucei TryR oxidoreductase activity expressed in Escherichia coli in the presence of NADPH by spectrophotometry based DTNB-coupled assay
Sequence of Trypanothione reductase (Trypanosoma brucei brucei, UniProt P39051) (P39051 whole entry): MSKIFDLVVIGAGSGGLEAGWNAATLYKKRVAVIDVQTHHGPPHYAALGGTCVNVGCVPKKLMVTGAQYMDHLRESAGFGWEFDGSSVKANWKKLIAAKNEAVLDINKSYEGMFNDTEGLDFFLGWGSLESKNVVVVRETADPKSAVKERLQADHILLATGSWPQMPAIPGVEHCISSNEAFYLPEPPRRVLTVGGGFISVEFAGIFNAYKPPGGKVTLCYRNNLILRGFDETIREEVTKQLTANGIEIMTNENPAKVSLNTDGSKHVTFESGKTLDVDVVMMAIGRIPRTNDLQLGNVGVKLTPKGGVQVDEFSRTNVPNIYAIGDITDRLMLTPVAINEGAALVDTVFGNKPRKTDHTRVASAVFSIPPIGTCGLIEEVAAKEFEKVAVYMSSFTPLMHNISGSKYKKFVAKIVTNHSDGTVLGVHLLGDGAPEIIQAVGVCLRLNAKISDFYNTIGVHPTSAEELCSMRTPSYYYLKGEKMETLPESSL
Summary of the method: (§1)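 HIS-tagged TryR from each species was expressed in E. coli. Activity was read by DTNB-coupled assay at 26 °C in 40 mM HEPES pH 7.5, 1 mM EDTA, 30 µM NADP+, 25 µM DTNB, 150 µM NADPH, 1.75% DMSO. Conditions were 50 µM TS2 and 0.5 nM enzyme; reaction started with NADPH + TS2. TNB absorbance at 412 nm. Three independent experiments.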

[10] = Thermodynamic aqueous solubility of compound at 25 degreeC measured after 24 hrs by HPLC analysis; format: physicochemical; details: buffer, read-out: Therm_solubility
Summary of the method: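 Excess compound was suspended in water (pH 5.5), sonicated 10 min, equilibrated overnight at room temperature, and centrifuged. Supernatant was diluted and quantified by HPLC (UV 254 nm) against a five-point standard curve (10–500 µM).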

Trypanothione reductase [11] = biological target: T1, Trypanothione reductase; assay: Competitive inhibition of HIS-FLAG-tagged recombinant Leishmania infantum TryR expressed in Escherichia coli assessed as dissociation constant by SPR assay
Trypanothione reductase [12] = biological target: T1, Trypanothione reductase; assay: Competitive inhibition of HIS-FLAG-tagged recombinant Leishmania infantum TryR expressed in Escherichia coli using TS2 substrate assessed as inhibition constant in the presence of NADPH by spectrophotometry based DTNB-coupled assay
Trypanothione reductase [13] = biological target: Trypanothione reductase (Trypanosoma congolense, UniProt P13110); assay: Inhibition of HIS-tagged recombinant Trypanosoma congolense TryR oxidoreductase activity expressed in Escherichia coli in the presence of NADPH by spectrophotometry based DTNB-coupled assay; summary of the method: as §1
Sequence of Trypanothione reductase (Trypanosoma congolense, UniProt P13110) (P13110 whole entry): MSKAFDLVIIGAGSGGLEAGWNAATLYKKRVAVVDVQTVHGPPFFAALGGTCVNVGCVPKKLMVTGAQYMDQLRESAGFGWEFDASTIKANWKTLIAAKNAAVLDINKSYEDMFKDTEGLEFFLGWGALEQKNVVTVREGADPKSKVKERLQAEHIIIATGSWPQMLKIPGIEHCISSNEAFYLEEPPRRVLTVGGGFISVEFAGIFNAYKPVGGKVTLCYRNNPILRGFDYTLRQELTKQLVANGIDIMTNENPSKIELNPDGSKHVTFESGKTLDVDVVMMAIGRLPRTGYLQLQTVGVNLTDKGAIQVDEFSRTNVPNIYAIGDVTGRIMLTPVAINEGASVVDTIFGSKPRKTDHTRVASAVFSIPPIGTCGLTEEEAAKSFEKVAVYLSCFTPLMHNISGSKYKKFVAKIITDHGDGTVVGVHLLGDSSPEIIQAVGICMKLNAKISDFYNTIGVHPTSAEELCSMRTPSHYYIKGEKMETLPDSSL

Trypanothione reductase [14] = biological target: Trypanothione reductase (Trypanosoma cruzi, UniProt P28593); assay: Inhibition of HIS-tagged recombinant Trypanosoma cruzi TryR oxidoreductase activity expressed in Escherichia coli in the presence of NADPH by spectrophotometry based DTNB-coupled assay; summary of the method: as §1
Sequence of Trypanothione reductase (Trypanosoma cruzi, UniProt P28593) (P28593 whole entry): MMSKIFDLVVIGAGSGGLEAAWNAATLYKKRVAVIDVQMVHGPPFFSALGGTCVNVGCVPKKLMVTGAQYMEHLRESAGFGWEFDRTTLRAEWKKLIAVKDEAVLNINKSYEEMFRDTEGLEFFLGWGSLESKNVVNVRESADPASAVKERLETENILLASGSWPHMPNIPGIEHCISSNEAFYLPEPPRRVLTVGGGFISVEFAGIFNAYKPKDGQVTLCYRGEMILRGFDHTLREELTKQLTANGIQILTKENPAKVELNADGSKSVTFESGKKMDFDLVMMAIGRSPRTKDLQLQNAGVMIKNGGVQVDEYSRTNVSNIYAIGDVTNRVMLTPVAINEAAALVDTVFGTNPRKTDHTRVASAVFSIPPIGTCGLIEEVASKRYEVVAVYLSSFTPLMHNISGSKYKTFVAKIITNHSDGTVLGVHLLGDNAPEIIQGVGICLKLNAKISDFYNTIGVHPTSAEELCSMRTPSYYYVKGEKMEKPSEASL

Leishmania infantum [15] = assay: Antileishmanial activity against H2O2-induced Leishmania infantum promastigotes assessed as reduction in non-protein thiol content at 5 mM treated for 72 hrs by CMF diacetate probe based flow cytometry relative to control; format: functional; set-up: scale not given: the % may be the effect or the level left
Summary of the method: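 Promastigotes grown in RPMI-1640 with 10% FCS and 25 mM HEPES pH 7.2 at 26 °C. Treatments were 75 µM for 1 h, 5 mM BSO for 72 h, or both combined; vehicle served as control. Some parasites were also H2O2-treated. Non-protein thiols read by flow cytometry as CMF diacetate green fluorescence in PI-excluding live parasites. Means of nine independent experiments with 99.0% confidence intervals.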

Leishmania infantum [16] = assay: Antileishmanial activity against Leishmania infantum promastigotes assessed as reduction in parasite growth at 5 mM treated for 72 hrs; format: functional, organism-based

IC50 (Trypanothione reductase [7]) | IC50 (Trypanothione reductase [8]) | Compound | EC50 (Leishmania infantum [1]) | selectivity ratio [2] | selectivity ratio [3] | CC50 at 24 h [4] | EC50 (Leishmania infantum [5]) | CC50 at 72 h [6] | solubility thermodynamic at 24 h [10] | other results
4 µM | > 75 µM | C[n+]1nn(-c2ccc(-c3nc(-c4ccc(-c5ccccc5)cc4)c(-c4ccccc4)s3)c(OCCN3CCNC3=O)c2)cc1CCCCN | 14.1 µM | 2.4 | > 12.3 | > 75 µM | 6.4 µM | 34.5 µM |  | 
2.1 µM | > 75 µM | C[n+]1nn(-c2ccc(-c3nc(CCc4ccccc4)cs3)c(OCC3CCNCC3)c2)cc1CCCCN |  |  | > 2.6 | > 75 µM | 28.4 µM |  |  | 
 |  | CCCCS(=N)(=O)CCC(N)C(=O)O (racemic) [BUTHIONINE SULFOXIMINE] |  |  |  |  |  |  |  | Activity (Leishmania infantum [15]): 50%; Activity (Leishmania infantum [16]): inactive
4.2 µM | > 75 µM | C[n+]1nn(-c2ccc(-c3nc(-c4ccc(Oc5ccccc5)cc4)c(-c4ccccc4)s3)c(OCCN3CCNC3=O)c2)cc1CCCCN | 15 µM | 2.8 | > 6.1 | > 75 µM | 12.2 µM | 42.6 µM |  | 
 |  | CCCCCCCCCCCCCCCCOP(=O)([O-])OCC[N+](C)(C)C [MILTEFOSINE] | 0.6 µM | > 125 |  |  |  | > 75 µM |  | 
 |  | NCCCCc1cn(-c2ccc(-c3nc(-c4ccccc4)c(-c4ccccc4)s3)c(OCCN3CCNC3=O)c2)nn1 | 24.2 µM | > 3.1 |  |  |  | > 75 µM |  | 
 |  | NCCCc1cn(-c2ccc(-c3nc(CCc4ccc(-c5ccccc5)cc4)cs3)c(OCCN3CCNC3=O)c2)nn1.O=C(O)C(F)(F)F | > 75 µM | < 1 |  |  |  | 37.3 µM | 2800 µg/mL | 
 |  | NCCCCc1cn(-c2ccc(-c3nc(CCc4ccccc4)cs3)c(OCCN3CCNC3=O)c2)nn1.O=C(O)C(F)(F)F | 29.4 µM | < 1 |  |  |  | 27.8 µM | 6400 µg/mL | 
 |  | NCCCCc1cn(-c2ccc(-c3nc(CCc4ccc(-c5ccccc5)cc4)cs3)c(OCCN3CCNC3=O)c2)nn1.O=C(O)C(F)(F)F | 52.1 µM | < 1 |  |  |  | 40.5 µM | 200 µg/mL | 
18.3 µM | > 75 µM | COc1cc(-n2cc(CCCCN)[n+](C)n2)ccc1-c1nc(CCc2ccccc2)cs1 |  |  | > 3.8 | > 75 µM | 20 µM |  |  | 
 |  | NCCCCc1cn(-c2ccc(-c3nc(CCc4cccc5ccccc45)cs3)c(OCCN3CCNC3=O)c2)nn1.O=C(O)C(F)(F)F | > 75 µM | < 1 |  |  |  | > 29 µM | 2100 µg/mL | 
7.8 µM | > 75 µM | C[n+]1nn(-c2ccc(-c3nc(CCc4ccc(Oc5ccccc5)cc4)c(-c4ccccc4)s3)c(OCCN3CCNC3=O)c2)cc1CCCCN |  |  | 4 | 35.2 µM | 8.9 µM |  |  | 
5.5 µM | > 75 µM | COc1cc(-n2cc(CCCCN)[n+](C)n2)ccc1-c1nc(CCc2ccc(-c3ccccc3)cc2)cs1 |  |  | 4.7 | 35.9 µM | 7.6 µM |  |  | 
6.8 µM | > 75 µM | C[n+]1nn(-c2ccc(-c3nc(CCc4ccc(-c5ccccc5)cc4)c(-c4ccccc4)s3)c(OCCN3CCNC3=O)c2)cc1CCCCN | 24.2 µM | 2.2 | 7.8 | 46.5 µM | 6 µM | 54.5 µM |  | 
5.4 µM | > 75 µM | C[n+]1nn(-c2ccc(-c3nc(CCC4Cc5ccccc5O4)cs3)c(OCCN3CCNC3=O)c2)cc1CCCCN (configuration not stated) |  |  | < 1 | > 75 µM | > 75 µM |  |  | 

Compound | IC50 (Trypanothione reductase [7]) | IC50 (Trypanothione reductase [8]) | EC50 (Leishmania infantum [1]) | selectivity ratio [2] | selectivity ratio [3] | CC50 at 24 h [4] | EC50 (Leishmania infantum [5]) | CC50 at 72 h [6] | solubility thermodynamic at 24 h [10] | other results
C[n+]1nn(-c2ccc(-c3nc(CCc4ccccc4)cs3)c(OCCN3CCNC3=O)c2)cc1CCCCN.O=C(O)C(F)(F)F.O=S(=O)([O-])C(F)(F)F | 9.4 µM |  |  |  | > 1.1 | > 75 µM | 66.6 µM |  | > 15900 µg/mL | IC50 (Trypanothione reductase [9]): 26.9 µM; Kd (Trypanothione reductase [11]): 1000 nM; Ki (Trypanothione reductase [12]): 7.3 µM; IC50 (Trypanothione reductase [13]): 18.7 µM; IC50 (Trypanothione reductase [14]): 48.5 µM
C[n+]1nn(-c2ccc(-c3nc(-c4ccccc4)cs3)c(OCCN3CCNC3=O)c2)cc1CCCCN | 20.3 µM |  |  |  | > 1.2 | > 75 µM | 62.4 µM |  |  | 
C[n+]1nn(-c2ccc(-c3nc(CCc4ccc5ccccc5c4)cs3)c(OCCN3CCNC3=O)c2)cc1CCCCN.O=C(O)C(F)(F)F.O=S(=O)([O-])C(F)(F)F |  | > 75 µM | 27 µM | > 2.8 | > 5.8 | > 75 µM | 12.9 µM | > 75 µM | 23500 µg/mL | IC50 (Trypanothione reductase [9]): 5.1 µM; IC50 (Trypanothione reductase [13]): 4.2 µM; IC50 (Trypanothione reductase [14]): 9.2 µM
C[n+]1nn(-c2ccc(-c3nc(CCc4ccccc4)cs3)c(OCCC3CCNCC3)c2)cc1CCCCN | 2.2 µM |  |  |  | < 1 | > 75 µM | > 75 µM |  |  | 
C[n+]1nn(-c2ccc(-c3nc(CCc4ccccc4)cs3)c(OCCN3CCNC3=O)c2)cc1CCCN | 42 µM |  |  |  | < 1 | > 75 µM | > 75 µM |  |  | 
C[n+]1nn(-c2ccc(-c3nc(-c4ccccc4)c(-c4ccccc4)s3)c(OCCN3CCNC3=O)c2)cc1CCCCN | 3.9 µM |  | 73.8 µM |  | > 5.8 | > 75 µM | 12.9 µM | > 75 µM |  | 
C[n+]1nn(-c2ccc(-c3nc(CCc4ccc(-c5ccccc5)cc4)cs3)c(OCCN3CCNC3=O)c2)cc1CCCN.O=C(O)C(F)(F)F.O=S(=O)([O-])C(F)(F)F |  | 45.4 µM | 7.3 µM | > 10.3 | > 15.6 | > 75 µM | 4.8 µM | > 75 µM | 21600 µg/mL | 
CC[n+]1nn(-c2ccc(-c3nc(CCc4ccc(-c5ccccc5)cc4)cs3)c(OCCN3CCNC3=O)c2)cc1CCCCN |  | 56.9 µM | 10 µM | 6.4 | > 5.6 | > 75 µM | 14 µM | 63.8 µM |  | 
